Measured values: ChEMBL document CHEMBL1130139, “Synthesis and activity of 6-substituted purine linker amino acid immunostimulants” (1997)
Values joined by “and” are separate entries in the source; they are usually repeats but may differ in a detail not shown here. Equal entries are not always repeated.

Legend:
Assay type in all cases: functional
Mus musculus [1] = species on record: Mus musculus; test: In vitro cytotoxic T-Lymphocyte (CTL) activity relative to interleukin 2 was obtained at a concentration of 10 e -7 M(+ represents 21 - 40% of interleukin 2)
In short: (§1)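 Splenocytes from 6- to 8-week-old female C57BL/6 and irradiated (3000 rads) DBA/2 mice, 10⁷ cells, were cultured together in RPMI 1640 with 10% FCS. Culture ran 120 h at 37 °C in 5% CO₂, with [³H]thymidine pulse of an aliquot. Percent specific lysis was scaled to IL 2 (taken as 100%) and scored 0 to ++++ in 20% bands.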

Mus musculus [2] = species on record: Mus musculus; test: In vitro cytotoxic T-Lymphocyte (CTL) activity relative to interleukin 2 was obtained at a concentration of 10 e -5 M(++ represents 41 - 60% of interleukin 2); in short: as §1
Mus musculus [3] = species on record: Mus musculus; test: In vitro cytotoxic T-Lymphocyte (CTL) activity relative to interleukin 2 was obtained at a concentration of 10 e -7 M(++ represents 41 - 60% of interleukin 2); in short: as §1
Mus musculus [4] = test: In vivo blood immunophenotyping (CD4+CD45+ cells) assay was performed by injecting 0 mg/Kg of compound intraperitoneally in mice
In short: (§2)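 Female 6- to 8-week-old C57BL/6 mice were dosed ip once daily for one, four or nine consecutive days, drug in physiological saline. For single dosing, groups of seven were used. Blood and spleen cells were ACK-lysed (pH 7.3, 5 min) and PBS-washed, then stained 45 min on ice with FITC/PE surface-marker antibodies. Cells were fixed in 1% paraformaldehyde and read by flow cytometry as relative subset percentages.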

Mus musculus [5] = test: In vivo blood immunophenotyping (CD4+CD45+ cells) assay was performed by injecting 100 mg/Kg of compound intraperitoneally in mice; in short: as §2
Mus musculus [6] = test: In vivo blood immunophenotyping (CD4+CD45+ cells) assay was performed by injecting 25 mg/Kg of compound intraperitoneally in mice; in short: as §2
Mus musculus [7] = test: In vivo blood immunophenotyping (CD4+CD45+ cells) assay was performed by injecting 50 mg/Kg of compound intraperitoneally in mice; in short: as §2
Mus musculus [8] = test: In vivo spleen immunophenotyping (TCR cells) assay was performed by injecting 25 mg/Kg of compound intraperitoneally in mice; in short: as §2
Mus musculus [9] = test: In vivo spleen immunophenotyping (TCR cells) assay was performed by injecting 50 mg/Kg of compound intraperitoneally in mice; in short: as §2
Mus musculus [10] = test: In vivo immunophenotyping (CD4-CD8- cells) assay was performed by injecting 25 mg/Kg of compound intraperitoneally in mice and blood is collected; in short: as §2
Mus musculus [11] = test: In vivo immunophenotyping (CD4-CD8- cells) assay was performed by injecting 50 mg/Kg of compound intraperitoneally in mice and blood is collected; in short: as §2
Mus musculus [12] = test: In vivo spleen immunophenotyping (CD8+CD45+ cells) assay was performed by injecting 0 mg/Kg of compound intraperitoneally in mice; in short: as §2
Mus musculus [13] = test: In vivo spleen immunophenotyping (CD8+CD45+ cells) assay was performed by injecting 100 mg/Kg of compound intraperitoneally in mice; in short: as §2
Mus musculus [14] = test: In vivo spleen immunophenotyping (CD8+CD45+ cells) assay was performed by injecting 25 mg/Kg of compound intraperitoneally in mice; in short: as §2
Mus musculus [15] = test: In vivo spleen immunophenotyping (CD8+CD45+ cells) assay was performed by injecting 50 mg/Kg of compound intraperitoneally in mice; in short: as §2
Mus musculus [16] = test: In vivo spleen immunophenotyping (Ly5 cells) assay was performed by injecting 0 mg/Kg of compound intraperitoneally in mice; in short: as §2
Mus musculus [17] = test: In vivo spleen immunophenotyping (Ly5 cells) assay was performed by injecting 25 mg/Kg of compound intraperitoneally in mice; in short: as §2
Mus musculus [18] = test: In vivo spleen immunophenotyping (Ly5 cells) assay was performed by injecting 50 mg/Kg of compound intraperitoneally in mice; in short: as §2
Mus musculus [19] = test: In vivo spleen immunophenotyping (TCR cells) assay was performed by injecting 0 mg/Kg of compound intraperitoneally in mice; in short: as §2
Mus musculus [20] = test: In vivo blood immunophenotyping (CD4-CD11b+ cells) assay was performed by injecting 0 mg/Kg of compound intraperitoneally in mice; in short: as §2
Mus musculus [21] = test: In vivo blood immunophenotyping (CD4-CD11b+ cells) assay was performed by injecting 25 mg/Kg of compound intraperitoneally in mice; in short: as §2
Mus musculus [22] = test: In vivo blood immunophenotyping (CD4-CD11b+ cells) assay was performed by injecting 50 mg/Kg of compound intraperitoneally in mice; in short: as §2
Mus musculus [23] = test: In vivo blood immunophenotyping (CD8+CD45+ cells) assay was performed by injecting 0 mg/Kg of compound intraperitoneally in mice; in short: as §2
Mus musculus [24] = test: In vivo blood immunophenotyping (CD8+CD45+ cells) assay was performed by injecting 100 mg/Kg of compound intraperitoneally in mice; in short: as §2
Mus musculus [25] = test: In vivo blood immunophenotyping (CD8+CD45+ cells) assay was performed by injecting 25 mg/Kg of compound intraperitoneally in mice; in short: as §2
Mus musculus [26] = test: In vivo blood immunophenotyping (CD8+CD45+ cells) assay was performed by injecting 50 mg/Kg of compound intraperitoneally in mice; in short: as §2
Mus musculus [27] = test: In vivo blood immunophenotyping (NK+CD3+ cells) assay was performed by injecting 0 mg/Kg of compound intraperitoneally in mice; in short: as §2
Mus musculus [28] = test: In vivo blood immunophenotyping (NK+CD3+ cells) assay was performed by injecting 25 mg/Kg of compound intraperitoneally in mice; in short: as §2
Mus musculus [29] = test: In vivo blood immunophenotyping (NK+CD3+ cells) assay was performed by injecting 50 mg/Kg of compound intraperitoneally in mice; in short: as §2
Mus musculus [30] = test: In vivo blood immunophenotyping (NK+CD3- cells) assay was performed by injecting 0 mg/Kg of compound intraperitoneally in mice; in short: as §2
Mus musculus [31] = test: In vivo blood immunophenotyping (NK+CD3- cells) assay was performed by injecting 25 mg/Kg of compound intraperitoneally in mice; in short: as §2
Mus musculus [32] = test: In vivo blood immunophenotyping (NK+CD3- cells) assay was performed by injecting 50 mg/Kg of compound intraperitoneally in mice; in short: as §2
Mus musculus [33] = test: In vivo immunophenotyping (CD4+ cells) assay was performed by injecting 0 mg/Kg of compound intraperitoneally in mice and blood is collected; in short: as §2
Mus musculus [34] = test: In vivo immunophenotyping (CD4-CD8- cells) assay was performed by injecting 0 mg/Kg of compound intraperitoneally in mice and blood is collected; in short: as §2
Mus musculus [35] = test: In vivo immunophenotyping (CD4-CD8- cells) assay was performed by injecting 100 mg/Kg of compound intraperitoneally in mice and blood is collected; in short: as §2
Mus musculus [36] = species on record: Mus musculus; test: In vitro cytotoxic T-Lymphocyte (CTL) activity relative to interleukin 2 was obtained at a concentration of 10 e -5 M (+ represents 21 - 40% of interleukin 2); in short: as §1
Mus musculus [37] = species on record: Mus musculus; test: In vitro cytotoxic T-Lymphocyte (CTL) activity relative to interleukin 2 was obtained at a concentration of 10 e -9 M(++ represents 41 - 60% of interleukin 2); in short: as §1
Mus musculus [38] = species on record: Mus musculus; test: In vitro cytotoxic T-Lymphocyte (CTL) activity relative to interleukin 2 was obtained at a concentration of 10 e -7 M (++ represents 41 - 60% of interleukin 2); in short: as §1
Mus musculus [39] = species on record: Mus musculus; test: In vitro cytotoxic T-Lymphocyte (CTL) activity relative to interleukin 2 was obtained at a concentration of 10 e -97M(++ represents 41 - 60% of interleukin 2); in short: as §1
Mus musculus [40] = species on record: Mus musculus; test: In vitro cytotoxic T-Lymphocyte (CTL) activity relative to interleukin 2 was obtained at a concentration of 10 e -7 M(++ represents 21 - 40% of interleukin 2); details: in the assay text read “+ represents” for “++ represents”; in short: as §1
Mus musculus [41] = species on record: Mus musculus; test: In vitro cytotoxic T-Lymphocyte (CTL) activity relative to interleukin 2 was obtained at a concentration of 10 e -5 M(+ represents 21 - 40% of interleukin 2); in short: as §1
Mus musculus [42] = species on record: Mus musculus; test: In vitro cytotoxic T-Lymphocyte (CTL) activity relative to interleukin 2 was obtained at a concentration of 10 e -7 M(++ +represents 61 - 80% of interleukin 2); in short: as §1
Mus musculus [43] = species on record: Mus musculus; test: In vitro cytotoxic T-Lymphocyte (CTL) activity relative to interleukin 2 was obtained at a concentration of 10 e -7 M(++++ represents 81 - 100% of interleukin 2); in short: as §1

## N=C(N)NCCCC(NC(=O)OCCCCCn1cnc2c(S)ncnc21)C(=O)O (single isomer, unassigned)
Mus musculus [1]
  CTL activity: 21 - 40% of interleukin 2

## N=C(N)NCCCC(NC(=O)OCCCCCn1cnc2cncnc21)C(=O)O (single isomer, unassigned)
Mus musculus [2]
  CTL activity: 41 - 60% of interleukin 2

## CN(C)c1ncnc2c1ncn2C[C@H]1CC[C@H](COC(=O)N[C@@H](CCCNC(=N)N)C(=O)O)CC1
Mus musculus [3]
  CTL activity: 41 - 60% of interleukin 2

## CN(C)c1ncnc2c1ncn2CCCCCOC(=O)N[C@@H](CCCNC(=N)N)C(=O)O [BCH-1393]
Mus musculus [4]
  Mean: 17.5
Mus musculus [5]
  Mean: 20.6
Mus musculus [6]
  Mean: 18.5
Mus musculus [7]
  Mean: 22.1
Mus musculus [8]
  Mean: 39.8
Mus musculus [9]
  Mean: 45.1
Mus musculus [10]
  Mean: 70.7
Mus musculus [11]
  Mean: 74.7
Mus musculus [12]
  Mean: 7.81
Mus musculus [13]
  Mean: 9.13
Mus musculus [14]
  Mean: 7.46
Mus musculus [15]
  Mean: 8.92
Mus musculus [16]
  Mean: 55.5
Mus musculus [17]
  Mean: 54.1
Mus musculus [18]
  Mean: 50.4
Mus musculus [19]
  Mean: 38.9
Mus musculus [20]
  Mean: 9.6
Mus musculus [21]
  Mean: 13.7
Mus musculus [22]
  Mean: 9.68
Mus musculus [23]
  Mean: 8.25 and 6.9
Mus musculus [24]
  Mean: 9.96
Mus musculus [25]
  Mean: 11.7 and 8.39
Mus musculus [26]
  Mean: 10.1 and 9.06
Mus musculus [27]
  Mean: 3.43
Mus musculus [28]
  Mean: 5.84
Mus musculus [29]
  Mean: 3.25
Mus musculus [30]
  Mean: 6.01
Mus musculus [31]
  Mean: 5.9
Mus musculus [32]
  Mean: 8.14
Mus musculus [33]
  Mean: 20.9 and 8.1
Mus musculus [34]
  Mean: 65.9
Mus musculus [35]
  Mean: 82.1

## CNc1ncnc2c1ncn2CCCCCOC(=O)NC(CCCNC(=N)N)C(=O)O (single isomer, unassigned)
Mus musculus [36]
  CTL activity: 21 - 40% of interleukin 2

## N=C(N)NCCC[C@@H](NC(=O)OCCCCCn1cnc2c(O)ncnc21)C(=O)O
Mus musculus [3]
  CTL activity: 41 - 60% of interleukin 2

## CN(C)c1ncnc2c1ncn2CCCCOC(=O)N[C@@H](CCCNC(=N)N)C(=O)O
Mus musculus [37]
  CTL activity: 41 - 60% of interleukin 2

## CN(C)c1ncnc2c1ncn2CCSCCOC(=O)NC(CCCNC(=N)N)C(=O)O (single isomer, unassigned)
Mus musculus [38]
  CTL activity: 41 - 60% of interleukin 2

## CN(C)c1ncnc2c1ncn2CCCCCO
Mus musculus [39]
  CTL activity: 41 - 60% of interleukin 2

## CN(C)c1ncnc2c1ncn2CCCCCCOC(=O)N[C@@H](CCCNC(=N)N)C(=O)O
Mus musculus [3]
  CTL activity: 41 - 60% of interleukin 2

## N=C(N)NCCC[C@H](NC(=O)OCCCCCn1cnc2c(NC3CC3)ncnc21)C(=O)O
Mus musculus [40]
  CTL activity: 21 - 40% of interleukin 2

## CN(C)c1ncnc2c1ncn2CCCCCOC(=O)NC(CCCNC(N)=O)C(=O)O (stereo not drawn)
Mus musculus [41]
  CTL activity: 21 - 40% of interleukin 2

## N=C(N)NCCCC(NC(=O)OCCCCCn1cnc2c(N)ncnc21)C(=O)O (single isomer, unassigned)
Mus musculus [1]
  CTL activity: 21 - 40% of interleukin 2
Mus musculus [42]
  CTL activity: +

## N=C(N)NCCCC(NC(=O)OCCCCCn1cnc2c(NN)ncnc21)C(=O)O (single isomer, unassigned)
Mus musculus [43]
  CTL activity: ++

## CN(C)c1ncnc2c1ncn2CCCCCNC(=O)OCCCCCn1cnc2c(N(C)C)ncnc21
Mus musculus [3]
  CTL activity: 41 - 60% of interleukin 2

## CN(C)c1ncnc2c1ncn2C[C@H]1CC[C@@H](COC(=O)N[C@@H](CCCNC(=N)N)C(=O)O)CC1
Mus musculus [41]
  CTL activity: 21 - 40% of interleukin 2

## CN(C)c1ncnc2c1ncn2CCCCCOC(=O)CCN
Mus musculus [3]
  CTL activity: 41 - 60% of interleukin 2

## CC1CN1c1ncnc2c1ncn2CCCCCOC(=O)N[C@@H](CCCNC(=N)N)C(=O)O (stereo partly drawn)
Mus musculus [3]
  CTL activity: 41 - 60% of interleukin 2

## CN(C)c1ncnc2c1ncn2CCCCCOC(=O)NCC(=O)O
Mus musculus [1]
  CTL activity: 21 - 40% of interleukin 2

## N=C(N)NCCC[C@H](NC(=O)OCCCCCn1cnc2c(N3CCC3)ncnc21)C(=O)O
Mus musculus [40]
  CTL activity: 21 - 40% of interleukin 2

## N=C(N)NCCCC(NC(=O)OCCCCCn1cnc2c(O)ncnc21)C(=O)O (single isomer, unassigned)
Mus musculus [3]
  CTL activity: 41 - 60% of interleukin 2
